Consider eleven compounds from ChEMBL document CHEMBL1153146, “Novel potent apoA-I peptide mimetics that stimulate cholesterol efflux and pre-beta particle formation in vitro” (Bioorg Med Chem Lett, 2010).

Data set [1] deals with RAW264.7. Nature of the data set: Induction of [3H]cholesterol efflux in mouse RAW264.7 cells at 30 uM after 24 hrs by scintillation counting. The class given is functional, cell-based.
Data set [2] has as its system RAW264.7. The data set is described as follows: Cytotoxicity against mouse RAW264.7 cells after 24 hrs by MTT assay. Type of data set: cell-based. As to conditions: RAW264.7, 24 h; call rule not given here. In outline:
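RAW macrophage cytotoxicity examined at peptide concentrations up to 160 µM.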

Data set [3] can be described thus: Toxicity in human RBC assessed as hemolysis. Type of data set: cell-based, Erythrocyte. As to conditions: red blood cells (RBC). The method, boiled down:
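Red blood cell lysis assay; cytotoxicity reported as IC50 in µM.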

The subject of data set [4] is RAW264.7. Nature of the data set: Induction of [3H]cholesterol efflux in mouse RAW264.7 cells after 24 hrs by scintillation counting. Type of data set: functional, cell-based. In outline:
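Cholesterol efflux from RAW macrophages; EC50 reported in µM as the mean of three experiments.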

A short description of data set [5]: Toxicity in human RBC assessed as minimum lytic concentration. Type of data set: cell-based. Particulars: erythrocyte.
[6] abbreviates: Mus musculus, RAW264.7, read-out: EC50.

In brackets after ≈: the same amount, converted by molar mass. Starred links: 1 amine or outer side, 2 acyl side, 3 side chain; linkers in the order of their positions; H or OH if unused. Positions of bridges follow the written chain, without caps; N, C: chain ends. Non-standard residues stand in square brackets, D forms with d. Residues, ends and D or L forms follow the SMILES beside them. X1 = O=C([C@@H](CCCCC=[*:3])N[*:1])[*:2]; X2 = O=C([C@H](CCCCCC=[*:3])N[*:1])[*:2]; Gla = N[C@@H](CC(C(=O)O)C(=O)O)C(=O)O; Aib = CC(C)(N)C(=O)O

Regarding `CC(C)C[C@H](NC(=O)[C@H](CCCCN)NC(=O)[C@H](CCC(N)=O)NC(=O)[C@H](CCCCN)NC(=O)[C@H]1CCC/C=C\CCC[C@@H](NC(=O)[C@H](CCC(=O)O)NC(=O)[C@H](CC(N)=O)NC(=O)[C@H](CC(C)C)NC(=O)[C@H](CCCCN)NC(=O)[C@H](CCC(=O)O)NC(=O)[C@H](CCCNC(=N)N)NC(=O)[C@H](Cc2ccccc2)NC(=O)[C@H](CCC(=O)O)NC(=O)[C@H](CC(=O)O)NC(=O)[C@H](CC(C)C)NC(=O)[C@@H](NC(=O)[C@@H]2CCCN2)C(C)C)C(=O)N[C@@H](CC(C)C)C(=O)N[C@@H](CCC(=O)O)C(=O)N[C@@H](C)C(=O)N1)C(=O)N[C@@H](CCCCN)C(=O)O`, the cholesterol efflux in the data set with RAW264.7 [1] was found to be 2%. For the same compound, the IC50 (with RAW264.7 [2]; in data set [3]) was more than 160 µM throughout.
In the data set on RAW264.7 [1], `C=CCCC[C@@H](NC(=O)[C@H](C)NC(=O)[C@H](CCC(=O)O)NC(=O)[C@H](CC(C)C)NC(=O)[C@@H](CCCC=C)NC(=O)[C@H](CCC(=O)O)NC(=O)[C@H](CC(N)=O)NC(=O)[C@H](CC(C)C)NC(=O)[C@H](CCCCN)NC(=O)[C@H](CCC(=O)O)NC(=O)[C@H](CCCNC(=N)N)NC(=O)[C@H](Cc1ccccc1)NC(=O)[C@H](CCC(=O)O)NC(=O)[C@H](CC(=O)O)NC(=O)[C@H](CC(C)C)NC(=O)[C@@H](NC(=O)[C@@H]1CCCN1)C(C)C)C(=O)N[C@@H](CCCCN)C(=O)N[C@@H](CCC(N)=O)C(=O)N[C@@H](CCCCN)C(=O)N[C@@H](CC(C)C)C(=O)N[C@@H](CCCCN)C(=O)O` showed a cholesterol efflux of 3%. For the same compound, the IC50 (with RAW264.7 [2]; in data set [3]) was more than 160 µM throughout.
In the data set on RAW264.7 [1], `C=CCCC[C@H](NC(=O)[C@H](CCC(=O)O)NC(=O)[C@H](CC(N)=O)NC(=O)[C@H](CC(C)C)NC(=O)[C@H](CCCC=C)NC(=O)[C@H](CCC(=O)O)NC(=O)[C@H](CCCNC(=N)N)NC(=O)[C@H](Cc1ccccc1)NC(=O)[C@H](CCC(=O)O)NC(=O)[C@H](CC(=O)O)NC(=O)[C@H](CC(C)C)NC(=O)[C@@H](NC(=O)[C@@H]1CCCN1)C(C)C)C(=O)N[C@@H](CC(C)C)C(=O)N[C@@H](CCC(=O)O)C(=O)N[C@@H](C)C(=O)N[C@@H](CC(C)C)C(=O)N[C@@H](CCCCN)C(=O)N[C@@H](CCC(N)=O)C(=O)N[C@@H](CCCCN)C(=O)N[C@@H](CC(C)C)C(=O)N[C@@H](CCCCN)C(=O)O` gave a cholesterol efflux of 7%. Moreover, the IC50 (in the data set on RAW264.7 [2]; in data set [3]) was more than 160 µM in each case.
Turning to `CC(C)C[C@H](NC(=O)[C@H](CCCCN)NC(=O)[C@H](CCC(N)=O)NC(=O)[C@H](CCCCN)NC(=O)[C@H](CC(C)C)NC(=O)C(C)(C)NC(=O)[C@H](CCC(=O)O)NC(=O)[C@H](CC(C)C)NC(=O)C(C)(C)NC(=O)[C@H](CCC(=O)O)NC(=O)[C@H](CC(N)=O)NC(=O)[C@H](CC(C)C)NC(=O)[C@H](CCCCN)NC(=O)[C@H](CCC(=O)O)NC(=O)[C@H](CCCNC(=N)N)NC(=O)[C@H](Cc1ccccc1)NC(=O)[C@H](CCC(=O)O)NC(=O)[C@H](CC(=O)O)NC(=O)[C@H](CC(C)C)NC(=O)[C@@H](NC(=O)[C@@H]1CCCN1)C(C)C)C(=O)N[C@@H](CCCCN)C(=O)O` (H-PVLDEFREKLNE[Aib]LE[Aib]LKQKLK-OH), the concentration for a half-maximal effect (EC50) (commonly the concentration needed to bring the measured effect to its halfway point) in the data set with RAW264.7 [4] (setting [6]) came to 23 µM. In addition, the IC50 (in the data set with RAW264.7 [2]; in data set [3]) was more than 160 µM each time.
For `CC(C)C[C@H](NC(=O)[C@H](C)NC(=O)[C@H](CC(C(=O)O)C(=O)O)NC(=O)[C@H](CC(C)C)NC(=O)C(C)(C)NC(=O)[C@H](CCC(=O)O)NC(=O)[C@H](CC(N)=O)NC(=O)[C@H](CC(C)C)NC(=O)[C@H](CCCCN)NC(=O)[C@H](CCC(=O)O)NC(=O)[C@H](CCCNC(=N)N)NC(=O)[C@H](Cc1ccccc1)NC(=O)[C@H](CCC(=O)O)NC(=O)[C@H](CC(=O)O)NC(=O)[C@H](CC(C)C)NC(=O)[C@@H](NC(=O)[C@@H]1CCCN1)C(C)C)C(=O)N[C@@H](CCCCN)C(=O)N[C@@H](CCC(N)=O)C(=O)N[C@@H](CCCCN)C(=O)N[C@@H](CC(C)C)C(=O)N[C@@H](CCCCN)C(=O)O` (H-PVLDEFREKLNE[Aib]L[Gla]ALKQKLK-OH), the EC50 with RAW264.7 [4] (setting [6]) was determined as 41 µM. Also, the IC50 (in general, the point on the concentration scale where inhibition reaches its midpoint) was more than 160 µM in the data set on RAW264.7 [2] and 75 µM in data set [3].
Regarding `CC(C)C[C@H](NC(=O)[C@H](C)NC(=O)[C@H](CCC(=O)O)NC(=O)[C@H](CC(N)=O)NC(=O)[C@H](CC(C)C)NC(=O)[C@H](CCCCN)NC(=O)[C@H](CC(C(=O)O)C(=O)O)NC(=O)[C@H](CCCNC(=N)N)NC(=O)[C@H](Cc1ccccc1)NC(=O)[C@H](CCC(=O)O)NC(=O)[C@H](CC(=O)O)NC(=O)[C@H](CC(C)C)NC(=O)[C@@H](NC(=O)[C@@H]1CCCN1)C(C)C)C(=O)N[C@@H](CCC(=O)O)C(=O)N[C@@H](C)C(=O)N[C@@H](CC(C)C)C(=O)N[C@@H](CCCCN)C(=O)N[C@@H](CCC(N)=O)C(=O)N[C@@H](CCCCN)C(=O)N[C@@H](CC(C)C)C(=O)N[C@@H](CCCCN)C(=O)O` (H-PVLDEFR[Gla]KLNEALEALKQKLK-OH), the EC50 in the data set with RAW264.7 [4] (setting [6]) is 142 µM. Further, the half-inhibitory concentration (IC50) with RAW264.7 [2] is more than 160 µM; in data set [3], 40 µM.
For `CC(C)C[C@H](NC(=O)[C@H](C)NC(=O)[C@H](CCC(=O)O)NC(=O)[C@H](CC(C)C)NC(=O)C(C)(C)NC(=O)[C@H](CCC(=O)O)NC(=O)[C@H](CC(N)=O)NC(=O)[C@H](CC(C)C)NC(=O)[C@H](CCCCN)NC(=O)[C@H](CC(C(=O)O)C(=O)O)NC(=O)[C@H](CCCNC(=N)N)NC(=O)[C@H](Cc1ccccc1)NC(=O)[C@H](CCC(=O)O)NC(=O)[C@H](CC(=O)O)NC(=O)[C@H](CC(C)C)NC(=O)[C@@H](NC(=O)[C@@H]1CCCN1)C(C)C)C(=O)N[C@@H](CCCCN)C(=O)N[C@@H](CCC(N)=O)C(=O)N[C@@H](CCCCN)C(=O)N[C@@H](CC(C)C)C(=O)N[C@@H](CCCCN)C(=O)O` (H-PVLDEFR[Gla]KLNE[Aib]LEALKQKLK-OH), the concentration for a half-maximal effect (EC50) in the data set on RAW264.7 [4] (setting [6]) amounted to 44 µM. The concentration for half-maximal inhibition (IC50) in the data set with RAW264.7 [2] is more than 160 µM; in data set [3] it was 75 µM.
In the case of `CC.CC(C)C[C@H](NC(=O)[C@H](C)NC(=O)[C@H](CCC(=O)O)NC(=O)[C@H](CC(C)C)NC(=O)[C@@H]1CCCCC/C=C\CCCC[C@@H](NC(=O)[C@H](CCC(=O)O)NC(=O)[C@H](CC(=O)O)NC(=O)[C@H](CC(C)C)NC(=O)[C@@H](NC(=O)[C@@H]2CCCN2)C(C)C)C(=O)N[C@@H](CCCNC(=N)N)C(=O)N[C@@H](CCC(=O)O)C(=O)N[C@@H](CCCCN)C(=O)N[C@@H](CC(C)C)C(=O)N[C@@H](CC(N)=O)C(=O)N[C@@H](CCC(=O)O)C(=O)N1)C(=O)N[C@@H](CCCCN)C(=O)N[C@@H](CCC(N)=O)C(=O)N[C@@H](CCCCN)C(=O)N[C@@H](CC(C)C)C(=O)N[C@@H](CCCCN)C(=O)O` (H-PVLDE[X1]REKLNE[X2]LEALKQKLK-OH; staple (Z) 6-13), the EC50 in the data set with RAW264.7 [4] (setting [6]) came out at 2 µM. Moreover, the IC50 (in the data set with RAW264.7 [2]; in data set [3]) was more than 160 µM in each case.
Take `C[C@@H]1[C@H](O)[C@@H](C)/C=C/C=C/C=C/C=C/C=C/C=C/C=C/[C@H](O[C@@H]2O[C@H](C)[C@@H](O)[C@H](N)[C@@H]2O)C[C@@H]2O[C@](O)(C[C@@H](O)C[C@@H](O)[C@H](O)CC[C@@H](O)C[C@@H](O)CC(=O)O[C@H]1C)C[C@H](O)[C@H]2C(=O)O` [AMPHOTERICIN B]: the MLC in data set [5] was 2 µg/mL (≈ 2.16 µM).
On to `O=C(N[C@H](CO)[C@H](O)c1ccc([N+](=O)[O-])cc1)C(Cl)Cl` [CHLORAMPHENICOL], for which, in data set [5], the MLC was more than 64 µg/mL.
On to H-PVLDEFREKLNEELEALKQKLK-OH, for which the EC50 entry in the data set with RAW264.7 [4] (raw264.7) was “Not Active”. The IC50 with RAW264.7 [2] was more than 160 µM; in data set [3], 40 µM.
